Screens as filed in PubChem BioAssay.
Only some compounds are listed: those with a hit (about 4.1% of all), similar ones and a draw of the others.
HCV NS3 hel inh = inhibitors of Hepatitis C virus NS3 helicase; NS3 helicase DNA unwinding, Cy5 molecular beacon fluorescence; 290,000 tested, 0.56% active; inhibition, % at 10.9 µM;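 active means inhibition above the mean of all tested compounds plus 3 SD, set per campaign, cut at about 35% in these data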;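 further: 0% = DMSO wells and 100% = thioflavine S control wells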
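Assay system: hepatitis C virus NS3 helicase domain fragment enzyme. Also added: annealed dual-labelled DNA beacon duplex, ATP-started. Timing: 1 h reaction at 25 °C, ATP-initiated. Technique: Cy5 fluorescence at 0 and 60 min, beacon hairpin quenching. Evaluation: % inhibition of unwinding. Replication: one well per compound.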
T cruzi repl = blocks replication of Trypanosoma cruzi; T. cruzi beta-gal in NIH3T3, luminescence, 90 h; inhibition, % (no concentration beside the values); 300,000 tested, 1.4% active; AID 1885;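 active means mean inhibition across valid replicates above about 55%, limit read from the data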;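 further: signal also drops with host cell toxicity which is not excluded here; 0% = plate median of DMSO wells and 100% = zero luminescence signal; higher percent means less beta-gal luminescence so fewer parasites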
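Assay system: NIH/3T3 host cells with β-galactosidase reporter T. cruzi; input: 5,000 host fibroblasts per well; compound: single 50 nL compound addition per well in DMSO; timing: ≥90 h infection period, 3 h prior cell attachment; measured by: GalScreen β-gal luminescence, detergent lysis, 60 min; evaluation: percent inhibition of parasite-derived β-gal signal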
MEKK3 PB1 HTS = modulators (inhibitors or enhancers) of MEK5 binding to human MEKK3 PB1 domain. Q99759. bead-based flow cytometry, Alexa488-MEK5 binding to MEKK3; actives lie on both sides; 0 = blocked by unlabeled MEK5, 100 = vehicle. binding response (% of control), % at 10 µM. 290,000 tested, 1.4% active;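 active means binding response more than 3 SD above or below the average of its plate-row segment, actives on both sides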;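 further: Alexa488 bead fluorescence after subtracting the streptavidin-only scavenger bead signal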
Target sequence (Q99759 whole entry, looked up, the tested form may be a part): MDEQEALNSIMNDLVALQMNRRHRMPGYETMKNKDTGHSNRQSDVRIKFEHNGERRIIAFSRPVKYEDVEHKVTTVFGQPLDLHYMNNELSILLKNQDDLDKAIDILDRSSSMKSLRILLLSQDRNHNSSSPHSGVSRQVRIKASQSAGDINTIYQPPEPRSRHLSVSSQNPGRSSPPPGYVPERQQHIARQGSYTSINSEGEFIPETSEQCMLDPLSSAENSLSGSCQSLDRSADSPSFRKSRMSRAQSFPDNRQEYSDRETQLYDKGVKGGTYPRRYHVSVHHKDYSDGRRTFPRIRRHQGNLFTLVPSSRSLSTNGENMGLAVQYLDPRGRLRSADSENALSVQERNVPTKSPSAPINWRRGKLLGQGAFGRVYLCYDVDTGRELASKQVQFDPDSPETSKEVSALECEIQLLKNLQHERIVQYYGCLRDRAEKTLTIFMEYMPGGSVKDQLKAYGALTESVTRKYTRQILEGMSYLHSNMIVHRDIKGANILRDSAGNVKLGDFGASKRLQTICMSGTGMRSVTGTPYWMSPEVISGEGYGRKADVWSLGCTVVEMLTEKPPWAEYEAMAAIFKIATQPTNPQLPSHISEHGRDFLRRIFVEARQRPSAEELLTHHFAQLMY
MEKK2 WT-MEK5 = raises or lowers MEK5 binding to wildtype human MEKK2 PB1 domain; Q9Y2U5; bead flow cytometry, Alexa488-MEK5 binding to MEKK2 WT; actives lie on both sides; binding response (% of control), % at 10 µM; 290,000 tested, 1.1% active; AID 1531; in the data active means binding response below about 67% or above about 130%
MEKK2mut PB1 HTS = signal of MEK5 binding to mutant human MEKK2 PB1 domain; bead flow cytometry, Alexa488-MEK5 binding to MEKK2 mutant; percent response, % at 10 µM; 290,000 tested, 0.35% active; AID 1530; in the data active means percent response above about 24%, passing the limit was not always enough
FID counter = fluorescent intercalator displacement, NS3 helicase counter-screen; DNA fluorescent intercalator displacement, fluorescence; inhibition, % at 7.9 µM; 290,000 tested, 0.17% active; in the data active means inhibition above about 37%;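 further: 0% = vehicle and 100% = reference compound; higher means more ethidium bromide displaced from hairpin DNA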
MEKK2wt confirm = raises or lowers MEK5 binding to wildtype human MEKK2, retest. binding response (% of control), % at 10 µM. shares compounds with MEKK3 PB1 HTS. 5,900 tested, 2.4% active. bead flow cytometry, Alexa488-MEK5 binding to MEKK2 WT; actives lie on both sides; in the data active means binding response below about 16% or above about 210%; inactive means in between
MEKK2mut-MEK5 = signal of MEK5 binding to mutant human MEKK2, retest | shares compounds with MEKK3 PB1 HTS | percent response, % at 10 µM | bead flow cytometry, Alexa488-MEK5 binding to MEKK2 mutant | 5,900 tested, 2% active; in the data active means percent response mostly above about 71%, no sharp cut-off; inactive means mostly below about 38%;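 further: higher means compound restores mutant binding toward wildtype level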
MEKK3 confirm = confirmation of inhibitors of MEK5 binding to human MEKK3. shares compounds with MEKK3 PB1 HTS. bead flow cytometry, Alexa488-MEK5 binding to MEKK3; active compounds read low. binding response (% of control), % at 10 µM. 5,900 tested, 1.8% active. AID 1894;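 active means binding response below 72% of control, or above a set upper limit, though filed actives all read lower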;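 further: 100% = DMSO only wells and 0% = binding blocked by excess unlabeled MEK5; lower values mean stronger disruption of MEK5 binding to MEKK3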
An asterisk follows results filed as active; ? = inconclusive; nt = no result given; [ ] = another dose, or the depositor's remark.

SMILES	HCV NS3 hel inh	T cruzi repl	MEKK3 PB1 HTS	MEKK2 WT-MEK5	MEKK2mut PB1 HTS	FID counter	MEKK2wt confirm	MEKK2mut-MEK5	MEKK3 confirm
CC1(C)CC(=O)c2c(O)cc(OCC(=O)N3CCN(c4ccc(F)cc4)CC3)cc2O1	-6.2	19.4	102.0	97.0	-5.0	-53.6	nt	nt	nt
Cc1cccc(NC(=O)N2CCCc3ccccc32)c1C	-4.2	-15.4	103.0	105.0	0.0	-5.6	nt	nt	nt
COc1ccc(OC)c(C2C3=C(CCCC3=O)Nc3nnnn32)c1 (stereo unspecified)	1.7	-2.2	133.0*	107.0	0.0	-0.3	99.0	-3.0	98.0
CC(C(=O)NCCS(=O)(=O)c1ccc(Cl)cc1)S(=O)(=O)c1ccccc1 (stereo unspecified)	24.3	6.9	152.0*	139.0	8.0	-4.2	106.0	4.0	102.0
CCOC(=O)c1c(NC(=O)C2CCCN(S(=O)(=O)c3ccc(C)cc3)C2)sc2c1CCCC2 (stereo unspecified)	9.3	26.5	141.0*	107.0	1.0	0.8	94.0	-2.0	101.0
CC(=O)N1N=C(c2cccc(NS(C)(=O)=O)c2)CC1c1ccc2c(c1)OCO2 (stereo unspecified)	-1.1	-9.4	99.0	106.0	3.0	-19.6	nt	nt	nt
CC(/C=N/Nc1ncc(C)c(=O)[nH]1)=C\c1ccccc1	-6.4	-6.8	140.0*	123.0	5.0	-15.7	98.0	-3.0	102.0
Fc1ccc(-c2nn(-c3ccccc3)cc2CNCc2ccccc2)cc1	-50.6	?	98.0	160.0*	19.0	23.7	150.0	19.0	104.0
CCc1cccc(NC(=S)N(CCCOC(C)C)C2CCN(C(C)=O)CC2)c1	0.9	3.3	100.0	100.0	2.0	-17.6	nt	nt	nt
COc1cc(CCC(=O)Nc2ccc(Br)c(C(F)(F)F)c2)cc(OC)c1OC	-3.1	16.3	151.0*	112.0	0.0	-15.3	105.0	1.0	102.0
CN(C)c1cc(NC(=O)CNC(C)(C)CC(C)(C)C)c2ccccc2n1	14.6	25.0	104.0	109.0	1.0	36.0	nt	nt	nt
Cc1ccccc1Oc1nc2c(C)cccn2c(=O)c1/C=C(\C#N)C(=O)Nc1c(C)n(C)n(-c2ccccc2)c1=O	-1.7	13.2	137.0*	102.0	0.0	-15.7	68.0	-18.0	65.0*
CN(C)CCn1cnc2c(c1=N)C(c1ccccc1)c1ccc3ccccc3c1O2 (stereo unspecified)	-66.3	35.7	106.0	142.0*	17.0	35.3	149.0	23.0	99.0
C/C(=N/NC(=O)c1ccncc1)c1cc2ccc(O)cc2oc1=O	1.8	nt	103.0	156.0*	16.0	3.2	88.0	-9.0	91.0
CCOC(=O)c1c(-c2ccc(C)o2)csc1NC(=O)CSc1nnc(C)s1	-8.9	27.4	98.0	93.0	-2.0	-30.9	nt	nt	nt
COc1ccc(NC(=O)CN2CCCC2)cc1	20.5	-5.8	101.0	99.0	2.0	-3.6	nt	nt	nt
COc1cc(CN2CCN(c3ccccc3C)CC2)cc([N+](=O)[O-])c1O	-2.0	4.4	62.0*[inhibitor]	49.0*[inhibitor]	-16.0	14.3	101.0	2.0	100.0
CCOc1cc(NC(=S)NCC2CCCO2)c(OCC)cc1NC(=O)c1ccccc1C (stereo unspecified)	0.0	13.5	103.0	98.0	-3.0	-27.5	nt	nt	nt
COc1ccc2cc(C(c3nnnn3C(C)(C)C)N3CCc4ccccc4C3)c(=O)[nH]c2c1 (stereo unspecified)	28.2	nt	nt	nt	nt	2.4	nt	nt	nt
COc1cc(/C=C2\SC(=O)N(CCN)C2=O)ccc1OS(=O)(=O)c1cc(C)ccc1C	-35.9	47.2	97.0	178.0*	14.0	24.9	191.0	54.0	110.0
N=c1n(Cc2ccccc2)c2ccccc2n1CC(O)COc1ccc(Cl)cc1Cl (stereo unspecified)	-79.0	19.2	111.0	220.0*	63.0*	28.7	172.0	30.0	97.0
O=C(c1ccccc1-c1ncc[nH]1)N1CCc2c([nH]c3ccccc23)C1c1ccccn1 (stereo unspecified)	-13.7	12.6	86.0	74.0	-13.0	-4.3	nt	nt	nt
CCOC(=O)c1sc2ccccc2c1NC(=O)c1coc2ccccc2c1=O	4.5	-0.5	139.0*	96.0	-1.0	-2.6	101.0	-1.0	102.0
CC(C)(C)C(=O)OCc1nc(-c2ccc(F)cc2)cs1	-7.8	-10.2	54.0	44.0*[inhibitor]	-24.0	-2.8	94.0	-11.0	95.0
COc1cc(OC)cc(OCC(O)Cn2ccnc2C)c1 (stereo unspecified)	2.5	-9.3	2.0*[inhibitor]	2.0*[inhibitor]	-21.0	13.0	95.0	-6.0	102.0
SMILES	HCV NS3 hel inh	T cruzi repl	MEKK3 PB1 HTS	MEKK2 WT-MEK5	MEKK2mut PB1 HTS	FID counter	MEKK2wt confirm	MEKK2mut-MEK5	MEKK3 confirm
COC(=O)/C=C1\C(=O)N(c2nc3ccccc3s2)C(=S)N1c1ccc(F)cc1	1.4	-9.5	1.0*[inhibitor]	0.0*[inhibitor]	-41.0	3.2	99.0	0.0	99.0
COc1ccccc1C(c1nnnn1CC1CCCO1)N1CCC(C(N)=O)CC1 (stereo unspecified)	3.7	6.0	74.0*[inhibitor]	85.0	-5.0	-3.9	103.0	-3.0	99.0
Cc1ccc(NC(=O)CCC(=O)OCC(=O)c2ccc(Oc3ccc([N+](=O)[O-])cc3)cc2)cc1C	6.0	3.2	nt	nt	nt	-2.9	nt	nt	nt
COCCn1nnnc1C(c1ccccc1OC)N1CCN(c2ccccc2F)CC1 (stereo unspecified)	-7.4	-9.3	107.0	104.0	8.0	-26.8	nt	nt	nt
CC(C)(C)c1ccc(C(=O)NNc2cc(N3CCOCC3)nc(N3CCOCC3)n2)cc1	-3.9	16.6	102.0	90.0	-13.0	-9.5	nt	nt	nt
COc1ccc2c(c1)C(c1ccc(Cl)cc1)NC(=O)C2 (stereo unspecified)	nt	0.9	nt	nt	nt	nt	nt	nt	nt
COc1ccccc1OCCC(=O)OCC(=O)Nc1ccc(Br)cc1	0.9	-20.8	134.0*	108.0	1.0	-1.9	102.0	2.0	103.0
O=C(C1CC(=O)N(c2ccc3c(c2)OCCO3)C1)N1CCCC(C(F)(F)F)C1 (stereo unspecified)	nt	-3.5	nt	nt	nt	nt	nt	nt	nt
COc1c(Cl)cc(Cl)cc1/C=N/NC(=O)c1nnn(-c2nonc2N)c1CN1CCC(C)CC1	-5.5	33.1	95.0	88.0	-2.0	-6.8	nt	nt	nt
O=C(CC1NCCc2ccccc21)Nc1ccc(Oc2ccccc2)cc1 (stereo unspecified)	-42.5	41.9	118.0	160.0*	25.0	2.3	123.0	9.0	93.0
